Data: ChEMBL document CHEMBL5247578, “Effective synthesis of benzimidazoles-imidazo[1,2-a]pyrazine conjugates: A comparative study of mono-and bis-benzimidazoles for antitumor activity” (Eur J Med Chem, 2019)

Key:
UACC-62 [1] = assay: Antiproliferative activity against human UACC-62 cells assessed as cell growth inhibition by measuring lethal concentration incubated for 48 hrs by sulforhodamine B assay; type: functional; conditions: read-out: LC50 (the source's name)
Procedure, shortened: (§1)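 NCI-60 five-dose screen (10^-4 to 10^-8 M, 10-fold dilutions; DMSO stocks). Cells in RPMI 1640 with 5% FBS and 2 mM L-glutamine, preincubated 24 h, then exposed 48 h at 37 °C, 5% CO2. Fixed with cold TCA, stained with 0.4% SRB, absorbance read at 515 nm. Time-zero plates used as reference. LC50 taken from [(Ti-Tz)/Tz]×100 […].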

BT-549 = assay: Antiproliferative activity against human BT-549 cells assessed as cell growth at 0.00000001 M incubated for 48 hrs by SRB assay relative to control; type: functional; conditions: dose 10 nM, read-out: Activity
Procedure, shortened: (§2)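 NCI-60 five-dose screen over 10^-4–10^-8 M (10-fold dilutions). Cells grown in RPMI 1640 with 5% FBS and 2 mM L-glutamine, seeded at 5,000–40,000 cells/well and preincubated 24 h. Drug from DMSO stock, 48 h at 37 °C, 5% CO2. Adherent cells TCA-fixed and stained with 0.4% SRB; A515 read. Percent growth = (Ti−Tz)/(C−Tz)×100, or (Ti−Tz)/Tz×100 when Ti<Tz.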

HCC 2998 [2] = assay: Antiproliferative activity against human HCC 2998 cells assessed as cell growth at 0.0000001 M incubated for 48 hrs by SRB assay relative to control; type: functional; conditions: dose 100 nM, read-out: Activity
Procedure, shortened: (§3)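 NCI-60 five-dose screen (10^-4 to 10^-8 M). Cells grown in RPMI 1640 with 5% FBS and 2 mM L-glutamine, plated at 5,000-40,000 cells/well and preincubated 24 h. Drug given from DMSO stock, then 48 h at 37 °C, 5% CO2. For adherent lines, cells fixed with cold TCA, SRB-stained and read at 515 nm. Percent growth taken against time-zero and untreated control.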

NCI-H23 = assay: Antiproliferative activity against human NCI-H23 cells assessed as cell growth at 0.0001 M incubated for 48 hrs by SRB assay relative to control; type: functional; conditions: read-out: Activity
SK-OV-3 = assay: Antiproliferative activity against human SK-OV-3 cells assessed as cell growth at 0.00000001 M incubated for 48 hrs by SRB assay relative to control; type: functional; conditions: dose 10 nM, read-out: Activity
SN12C = assay: Antiproliferative activity against human SN12C cells assessed as cell growth inhibition by measuring lethal concentration incubated for 48 hrs by sulforhodamine B assay; type: functional; conditions: read-out: LC50 (the source's name)
NCI-H522 [3] = assay: Antiproliferative activity against human NCI-H522 cells assessed as cell growth at 0.000001 M incubated for 48 hrs by SRB assay relative to control; type: functional; conditions: read-out: Activity
RPMI-8226 = assay: Antiproliferative activity against human RPMI-8226 cells assessed as cell growth at 0.000001 M incubated for 48 hrs by SRB assay relative to control; type: functional; conditions: read-out: Activity
NCI-H522 [4] = assay: Growth inhibition against human NCI-H522 cells incubated for 48 hrs by sulforhodamine B assay; type: functional
ACHN = assay: Antiproliferative activity against human ACHN cells assessed as cell growth at 0.0000001 M incubated for 48 hrs by SRB assay relative to control; type: functional; conditions: dose 100 nM, read-out: Activity; procedure, shortened: as §2
U-251 [5] = assay: Antiproliferative activity against human U-251 cells assessed as cell growth at 0.00001 M incubated for 48 hrs by SRB assay relative to control; type: functional; conditions: read-out: Activity
SK-MEL-5 = assay: Growth inhibition against human SK-MEL-5 cells assessed as total growth inhibitory concentration incubated for 48 hrs by sulforhodamine B assay; type: functional
PC-3 = assay: Antiproliferative activity against human PC-3 cells assessed as cell growth at 0.0001 M incubated for 48 hrs by SRB assay relative to control; type: functional; conditions: read-out: Activity
NCI-H226 = assay: Antiproliferative activity against human NCI-H226 cells assessed as cell growth inhibition by measuring lethal concentration incubated for 48 hrs by sulforhodamine B assay; type: functional; conditions: read-out: LC50 (the source's name)
TK-10 = assay: Antiproliferative activity against human TK-10 cells assessed as cell growth at 0.0000001 M incubated for 48 hrs by SRB assay relative to control; type: functional; conditions: dose 100 nM, read-out: Activity
IGROV-1 = assay: Growth inhibition against human IGROV-1 cells assessed as total growth inhibitory concentration incubated for 48 hrs by sulforhodamine B assay; type: functional
HL-60 [6] = assay: Antiproliferative activity against human HL-60 cells assessed as cell growth at 0.00001 M incubated for 48 hrs by SRB assay relative to control; type: functional; conditions: read-out: Activity; procedure, shortened: as §3
786-0 = assay: Growth inhibition against human 786-0 cells incubated for 48 hrs by sulforhodamine B assay; type: functional
T47D [7] = assay: Antiproliferative activity against human T47D cells assessed as cell growth at 0.000001 M incubated for 48 hrs by SRB assay relative to control; type: functional; conditions: read-out: Activity
MCF7 = assay: Antiproliferative activity against human MCF7 cells assessed as cell growth at 0.000001 M incubated for 48 hrs by SRB assay relative to control; type: functional; conditions: read-out: Activity
T47D [8] = assay: Growth inhibition against human T47D cells incubated for 48 hrs by sulforhodamine B assay; type: functional
HCC 2998 [9] = assay: Growth inhibition against human HCC 2998 cells incubated for 48 hrs by sulforhodamine B assay; type: functional
HOP-92 = assay: Growth inhibition against human HOP-92 cells assessed as total growth inhibitory concentration incubated for 48 hrs by sulforhodamine B assay; type: functional
MDA-MB-231 = assay: Growth inhibition against human MDA-MB-231 cells assessed as total growth inhibitory concentration incubated for 48 hrs by sulforhodamine B assay; type: functional
UACC-62 [10] = assay: Growth inhibition against human UACC-62 cells incubated for 48 hrs by sulforhodamine B assay; type: functional
U-251 [11] = assay: Antiproliferative activity against human U-251 cells assessed as cell growth inhibition by measuring lethal concentration incubated for 48 hrs by sulforhodamine B assay; type: functional; conditions: read-out: LC50 (the source's name); procedure, shortened: as §1
A549 = assay: Antiproliferative activity against human A549 cells assessed as cell growth at 0.0001 M incubated for 48 hrs by SRB assay relative to control; type: functional; conditions: read-out: Activity; procedure, shortened: as §2
HCT-116 = assay: Antiproliferative activity against human HCT-116 cells assessed as cell growth at 0.0000001 M incubated for 48 hrs by SRB assay relative to control; type: functional; conditions: dose 100 nM, read-out: Activity; procedure, shortened: as §3
SF-295 = assay: Antiproliferative activity against human SF-295 cells assessed as cell growth at 0.000001 M incubated for 48 hrs by SRB assay relative to control; type: functional; conditions: read-out: Activity
HL-60 [12] = assay: Growth inhibition against human HL-60 cells assessed as total growth inhibitory concentration incubated for 48 hrs by sulforhodamine B assay; type: functional
OVCAR-3 = assay: Antiproliferative activity against human OVCAR-3 cells assessed as cell growth at 0.00000001 M incubated for 48 hrs by SRB assay relative to control; type: functional; conditions: dose 10 nM, read-out: Activity
CCRF-CEM = assay: Antiproliferative activity against human CCRF-CEM cells assessed as cell growth at 0.00001 M incubated for 48 hrs by SRB assay relative to control; type: functional; conditions: read-out: Activity; procedure, shortened: as §2
HEK293 = assay: Cytotoxicity against human HEK293 cells assessed as reduction in cell viability at 0.0001 M incubated for 48 hrs by MTT colorimetric assay relative to control; type: toxicity, cell-based; conditions: hek293, 48 h, 100 µM

| Structure (SMILES) | CC50 (UACC-62 [1]) [nM] | growth at 0.01 µM (BT-549) [%] | growth at 0.1 µM (HCC 2998 [2]) [%] | growth at 100 µM (NCI-H23) [%] | growth at 0.01 µM (SK-OV-3) [%] | CC50 (SN12C) [nM] | growth at 1 µM (NCI-H522 [3]) [%] | growth at 1 µM (RPMI-8226) [%] | GI50 (NCI-H522 [4]) [nM] | growth at 0.1 µM (ACHN) [%] | growth at 10 µM (U-251 [5]) [%] | TGI (SK-MEL-5) [nM] | growth at 100 µM (PC-3) [%] | CC50 (NCI-H226) [nM] | growth at 0.1 µM (TK-10) [%] | TGI (IGROV-1) [nM] | growth at 10 µM (HL-60 [6]) [%] | GI50 (786-0) [nM] | growth at 1 µM (T47D [7]) [%] | growth at 1 µM (MCF7) [%] | also measured |
| --- | --- | --- | --- | --- | --- | --- | --- | --- | --- | --- | --- | --- | --- | --- | --- | --- | --- | --- | --- | --- | --- |
| COc1ccc(-c2cn3ccnc3c(-c3ccc4ncn(C5CCCCC5)c4c3)n2)cc1 | > 100000 | 8 | 94 | 22 | 87 | > 100000 | 28 | 86 | 424 | 100 | 14 | 3200 | 24 | > 100000 | 88 | > 100000 | -22 | 527 | 45 | 40 | GI50 (T47D [8]): 760 nM; GI50 (HCC 2998 [9]): 2920 nM; TGI (HOP-92): > 100000 nM; TGI (MDA-MB-231): > 100000 nM; GI50 (UACC-62 [10]): 434 nM; CC50 (U-251 [11]): > 100000 nM; growth at 100 µM (A549): 16%; growth at 0.1 µM (HCT-116): 91%; growth at 1 µM (SF-295): 18%; TGI (HL-60 [12]): 5050 nM; growth at 0.01 µM (OVCAR-3): 100%; growth at 10 µM (CCRF-CEM): 16%; Activity (HEK293): 19.05% |
| c1ccc(Cn2cnc3ccc(-c4nc(-c5ccc6c(c5)ncn6C5CCCCC5)cn5ccnc45)cc32)cc1 | > 100000 | 85 | 98 | -79 | 84 | > 100000 | 88 | 55 | 2030 | 97 | -27 | 2960 | -3 | > 100000 | 84 | > 100000 | -24 | 799 | 61 | 87 | GI50 (T47D [8]): 1490 nM; GI50 (HCC 2998 [9]): 1900 nM; TGI (HOP-92): 2620 nM; TGI (MDA-MB-231): 3690 nM; GI50 (UACC-62 [10]): 1980 nM; CC50 (U-251 [11]): > 100000 nM; growth at 100 µM (A549): -40%; growth at 0.1 µM (HCT-116): 93%; growth at 1 µM (SF-295): 74%; TGI (HL-60 [12]): 6650 nM; growth at 0.01 µM (OVCAR-3): 101%; growth at 10 µM (CCRF-CEM): 8%; Activity (HEK293): 18.05% |
